{"source": "the M2OR odorant receptor database", "key": {"UniProt Q7TR79": {"target": "T1, UniProt Q7TR79", "T1 sequence (whole entry)": "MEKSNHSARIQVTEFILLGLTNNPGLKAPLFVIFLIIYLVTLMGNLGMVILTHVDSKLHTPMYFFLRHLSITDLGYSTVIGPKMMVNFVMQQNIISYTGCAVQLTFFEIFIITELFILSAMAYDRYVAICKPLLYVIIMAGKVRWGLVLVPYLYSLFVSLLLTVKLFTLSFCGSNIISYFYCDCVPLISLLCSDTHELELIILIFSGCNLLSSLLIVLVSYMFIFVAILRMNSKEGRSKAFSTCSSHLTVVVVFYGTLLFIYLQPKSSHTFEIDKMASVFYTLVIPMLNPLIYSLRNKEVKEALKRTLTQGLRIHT", "settings": "stereoisomer not certain", "procedure,_shortened": "(§1)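 Assay methods differ from source to source, frequently being transient luciferase assays in mammalian cell lines. For each receptor–molecule pair, the label responsive (active) applies when the original authors judged the measured signal statistically different from baseline, and non-responsive (inactive) applies otherwise.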"}, "UniProt Q7TRX0": {"target": "T2, UniProt Q7TRX0", "T2 sequence (whole entry)": "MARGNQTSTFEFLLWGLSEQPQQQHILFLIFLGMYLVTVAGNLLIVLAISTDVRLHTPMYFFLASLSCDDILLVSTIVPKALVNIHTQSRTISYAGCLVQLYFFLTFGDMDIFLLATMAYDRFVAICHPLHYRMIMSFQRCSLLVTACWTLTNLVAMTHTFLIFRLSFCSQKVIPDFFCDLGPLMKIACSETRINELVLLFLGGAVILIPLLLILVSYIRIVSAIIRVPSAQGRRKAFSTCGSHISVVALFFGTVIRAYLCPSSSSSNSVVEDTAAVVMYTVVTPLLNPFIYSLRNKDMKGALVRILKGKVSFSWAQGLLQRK", "settings": "stereoisomer not certain", "procedure,_shortened": "as §1"}}, "data": [{"smiles": "OCCc1ccccc1", "values": [{"measurement": "odorant receptor agonist call", "setting": "UniProt Q7TR79", "value": "inactive"}, {"measurement": "odorant receptor agonist call", "setting": "UniProt Q7TRX0", "value": "inactive"}]}, {"smiles": "CSSSC", "values": [{"measurement": "odorant receptor agonist call", "setting": "UniProt Q7TR79", "value": "inactive"}, {"measurement": "odorant receptor agonist call", "setting": "UniProt Q7TRX0", "value": "inactive"}]}, {"smiles": "CNc1ccccc1C(=O)OC", "values": [{"measurement": "odorant receptor agonist call", "setting": "UniProt Q7TR79", "value": "inactive"}, {"measurement": "odorant receptor agonist call", "setting": "UniProt Q7TRX0", "value": "inactive"}]}, {"smiles": "C1CCOCC1", "values": [{"measurement": "odorant receptor agonist call", "setting": "UniProt Q7TR79", "value": "inactive"}, {"measurement": "odorant receptor agonist call", "setting": "UniProt Q7TRX0", "value": "inactive"}]}, {"smiles": "CC(C)CCN", "values": [{"measurement": "odorant receptor agonist call", "setting": "UniProt Q7TR79", "value": "inactive"}, {"measurement": "odorant receptor agonist call", "setting": "UniProt Q7TRX0", "value": "inactive"}]}, {"smiles": "COc1nccnc1C", "values": [{"measurement": "odorant receptor agonist call", "setting": "UniProt Q7TR79", "value": "inactive"}, {"measurement": "odorant receptor agonist call", "setting": "UniProt Q7TRX0", "value": "inactive"}]}, {"smiles": "O=C(O)C1CCC1", "values": [{"measurement": "odorant receptor agonist call", "setting": "UniProt Q7TR79", "value": "inactive"}, {"measurement": "odorant receptor agonist call", "setting": "UniProt Q7TRX0", "value": "inactive"}]}, {"smiles": "Cc1ccc(OC(=O)C(C)C)cc1", "values": [{"measurement": "odorant receptor agonist call", "setting": "UniProt Q7TR79", "value": "inactive"}, {"measurement": "odorant receptor agonist call", "setting": "UniProt Q7TRX0", "value": "inactive"}]}, {"smiles": "CCOC(=O)C(C)CC", "note": "(configuration not stated)", "values": [{"measurement": "odorant receptor agonist call", "setting": "UniProt Q7TR79", "value": "inactive"}, {"measurement": "odorant receptor agonist call", "setting": "UniProt Q7TRX0", "value": "inactive"}]}, {"smiles": "CCC=CCCCCC=O", "values": [{"measurement": "odorant receptor agonist call", "setting": "UniProt Q7TR79", "value": "inactive"}, {"measurement": "odorant receptor agonist call", "setting": "UniProt Q7TRX0", "value": "inactive"}]}, {"smiles": "c1ccc2ncccc2c1", "values": [{"measurement": "odorant receptor agonist call", "setting": "UniProt Q7TR79", "value": "inactive"}, {"measurement": "odorant receptor agonist call", "setting": "UniProt Q7TRX0", "value": "inactive"}]}, {"smiles": "CSSCc1ccco1", "values": [{"measurement": "odorant receptor agonist call", "setting": "UniProt Q7TR79", "value": "inactive"}, {"measurement": "odorant receptor agonist call", "setting": "UniProt Q7TRX0", "value": "inactive"}]}, {"smiles": "CC(=O)OCc1ccc2c(c1)OCO2", "values": [{"measurement": "odorant receptor agonist call", "setting": "UniProt Q7TR79", "value": "inactive"}, {"measurement": "odorant receptor agonist call", "setting": "UniProt Q7TRX0", "value": "inactive"}]}, {"smiles": "CCN(CC)CC", "values": [{"measurement": "odorant receptor agonist call", "setting": "UniProt Q7TR79", "value": "inactive"}, {"measurement": "odorant receptor agonist call", "setting": "UniProt Q7TRX0", "value": "inactive"}]}, {"smiles": "C1CCOC1", "values": [{"measurement": "odorant receptor agonist call", "setting": "UniProt Q7TR79", "value": "inactive"}, {"measurement": "odorant receptor agonist call", "setting": "UniProt Q7TRX0", "value": "inactive"}]}, {"smiles": "CC(=O)OC1(C)CCC23CC1C(C)(C)C2CCC3C", "note": "(configuration not stated)", "values": [{"measurement": "odorant receptor agonist call", "setting": "UniProt Q7TR79", "value": "inactive"}, {"measurement": "odorant receptor agonist call", "setting": "UniProt Q7TRX0", "value": "inactive"}]}, {"smiles": "C=CC(=C)CCC=C(C)C", "values": [{"measurement": "odorant receptor agonist call", "setting": "UniProt Q7TR79", "value": "inactive"}, {"measurement": "odorant receptor agonist call", "setting": "UniProt Q7TRX0", "value": "inactive"}]}, {"smiles": "CCc1nccnc1CC", "values": [{"measurement": "odorant receptor agonist call", "setting": "UniProt Q7TR79", "value": "inactive"}, {"measurement": "odorant receptor agonist call", "setting": "UniProt Q7TRX0", "value": "inactive"}]}, {"smiles": "CC(C)CS", "values": [{"measurement": "odorant receptor agonist call", "setting": "UniProt Q7TR79", "value": "inactive"}, {"measurement": "odorant receptor agonist call", "setting": "UniProt Q7TRX0", "value": "inactive"}]}, {"smiles": "C=C1C2CCC(C2)C1(C)C", "note": "(configuration not stated)", "values": [{"measurement": "odorant receptor agonist call", "setting": "UniProt Q7TR79", "value": "inactive"}, {"measurement": "odorant receptor agonist call", "setting": "UniProt Q7TRX0", "value": "inactive"}]}, {"smiles": "CCCCCCCOC(=O)C(C)C", "values": [{"measurement": "odorant receptor agonist call", "setting": "UniProt Q7TR79", "value": "inactive"}, {"measurement": "odorant receptor agonist call", "setting": "UniProt Q7TRX0", "value": "inactive"}]}, {"smiles": "COc1cnccn1", "values": [{"measurement": "odorant receptor agonist call", "setting": "UniProt Q7TR79", "value": "inactive"}, {"measurement": "odorant receptor agonist call", "setting": "UniProt Q7TRX0", "value": "inactive"}]}, {"smiles": "CCCC=O", "values": [{"measurement": "odorant receptor agonist call", "setting": "UniProt Q7TR79", "value": "inactive"}, {"measurement": "odorant receptor agonist call", "setting": "UniProt Q7TRX0", "value": "inactive"}]}, {"smiles": "Cc1ccc2c(c1)OCC(=O)CO2", "values": [{"measurement": "odorant receptor agonist call", "setting": "UniProt Q7TR79", "value": "inactive"}, {"measurement": "odorant receptor agonist call", "setting": "UniProt Q7TRX0", "value": "inactive"}]}, {"smiles": "CC1(C)CC(=O)CC(=O)C1", "values": [{"measurement": "odorant receptor agonist call", "setting": "UniProt Q7TR79", "value": "inactive"}, {"measurement": "odorant receptor agonist call", "setting": "UniProt Q7TRX0", "value": "inactive"}]}, {"smiles": "C=C(C)C1CCC2(C)OC2C1", "note": "(configuration not stated)", "values": [{"measurement": "odorant receptor agonist call", "setting": "UniProt Q7TR79", "value": "inactive"}, {"measurement": "odorant receptor agonist call", "setting": "UniProt Q7TRX0", "value": "inactive"}]}, {"smiles": "CC(=O)OCCc1ccccc1", "values": [{"measurement": "odorant receptor agonist call", "setting": "UniProt Q7TR79", "value": "inactive"}, {"measurement": "odorant receptor agonist call", "setting": "UniProt Q7TRX0", "value": "inactive"}]}, {"smiles": "CC1CCC(C(C)C)C(=O)C1", "note": "(configuration not stated)", "values": [{"measurement": "odorant receptor agonist call", "setting": "UniProt Q7TR79", "value": "inactive"}, {"measurement": "odorant receptor agonist call", "setting": "UniProt Q7TRX0", "value": "inactive"}]}, {"smiles": "C=C(CC)CCCC(C)(C)O", "values": [{"measurement": "odorant receptor agonist call", "setting": "UniProt Q7TR79", "value": "inactive"}, {"measurement": "odorant receptor agonist call", "setting": "UniProt Q7TRX0", "value": "inactive"}]}, {"smiles": "CCC(C)c1nccnc1OC", "note": "(configuration not stated)", "values": [{"measurement": "odorant receptor agonist call", "setting": "UniProt Q7TR79", "value": "inactive"}, {"measurement": "odorant receptor agonist call", "setting": "UniProt Q7TRX0", "value": "inactive"}]}, {"smiles": "CCCCCCCCOC=O", "values": [{"measurement": "odorant receptor agonist call", "setting": "UniProt Q7TR79", "value": "inactive"}, {"measurement": "odorant receptor agonist call", "setting": "UniProt Q7TRX0", "value": "inactive"}]}]}
